The values below come from publication PMC10165662 (Bioorganic & medicinal chemistry letters, 2023).

This test deals with 20S proteasome (sCP), β5 subunit (Homo sapiens, UniProt P28074). The format is biochemical. The conditions noted are these: Figures 2C and 4B. In short, it runs like this:
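Purified human constitutive 20S proteasome (5 nM) incubated with LLVY-conjugated test substrate (10 μM in aminocoumarin time course) up to 4 h at 37 °C. Free LLVY [M+H] EIC quantified by single-quadrupole LC-MS against a purified LLVY standard curve (20–1250 pmol; LOQ 20 pmol), giving % cleaved. Reference fluorogenic substrates included each replicate; triplicates; one-way ANOVA.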

Entries after “also recorded” stand apart in the source; their conditions may differ. Peptide text beside a SMILES is read from it. * marks the point of attachment. AMC = Cc1cc(=O)oc2cc(N*)ccc12

Consider `Cc1cc(=O)oc2cc(NC(=O)[C@H](Cc3ccc(O)cc3)NC(=O)[C@@H](NC(=O)[C@H](CC(C)C)NC(=O)[C@@H](N)CC(C)C)C(C)C)ccc12` [LLVY-AMC] (H-LLVY-{AMC}), for which the “Rate of hydrolysis by the sCP in time-dependent MS analysis (in words)” value is recorded as “hydrolyzed by the sCP faster than TAS-1; also recorded: faster rate than the molecule with 6-aminocoumarin”.
